Test results from the EternaBench riboswitch data.

Test system: MS2 coat protein
Experiment: apparent Kd, MS2 coat protein; higher = weaker binding; RNA-MaP array; FMN 200 µM where present
Procedure, shortened: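 On Illumina sequencing-chip clusters, designs were transcribed by stalled E. coli RNA polymerase and titrated with SNAP-549-labelled MS2 coat protein (0.7 or 1.5 nM, doubling to 3 µM), without and then with constant ligand, in 100 mM Tris-HCl pH 7.5, 80 mM KCl, 4 mM MgCl2, BSA, DTT, yeast tRNA and Tween-20. Apparent Kd is the median of filtered per-cluster curve fits to green signal normalised to red-channel RNA signal and control-cluster median Fmax.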

[1] = designed as: OFF switch for flavin mononucleotide, no ligand
[2] = ligand present: flavin mononucleotide, designed as: OFF switch for flavin mononucleotide
[3] = designed as: ON switch for flavin mononucleotide, no ligand
[4] = ligand present: flavin mononucleotide, designed as: ON switch for flavin mononucleotide

Sequence	apparent Kd [1]	apparent Kd [2]	apparent Kd [3]	apparent Kd [4]
GGAUAGGACAGAGGAUAUACGUGCUAGAGAUACUAGCAAAAUUUCCUCACAUGAGGAUCACCCAUGUAGAAGGCAGUCCUAUCG	4.95 nM	7.33 nM		
GUCAGCUCGUGAGGAUAUACAACACUGCUCCGGCAGUGUAUUAAGAUCACAUGAGGAUCACCCAUGUAGAAGGCACGAGCUGAU	13.3 nM	237 nM		
AUGCCGGGCCGAGGAUAUAAGUCUAGGACAUGAGGAUCACCCAUGUAUGUCUUAGAAGGCGGCCCGGCAAGCCUGUUACAGGCA			27.7 nM	6.6 nM
CCAAGCUGUGUGAGGAUAUGCUGGUCCUUGGAUCAGCAGAAGGCACAUGAGGAUCACCCAUGUGAAAAGCUUGG	15.1 nM	52.1 nM		
CACAUUUUAACAGGAUAUGUAAGGUUGUUUAUUAUUGCAUUUACAAUUAUUACAGAAGGGUUAUACAUGAGGAUCACCCAUGUG			15.3 nM	15.5 nM
CAGGACAGGAAACGGAGCGGCCAACAUGAGGAUCACCCAUGUAAGGAUAUGCCUACUAAAAGUAGGCAGAAGGUACAGAAGGCA	29.9 nM	73.1 nM		
UUUAUUUCGGCAGGAUAUACAUGUAUAUAUAUUUCUUCAUAUCUUAUUACAUGAGGAUCACCCAUGUAGAAGGGCCUUCUUCUC	65.6 nM	80.5 nM		
AAAUUGUCAGGAUAUCCAGCUAUACGAAAUAUGUAUACACGGGAGAAGGGACAUGAGGAUCACCCAUGUUUGAA	36.8 nM	45.9 nM		
CAUCUGUCAGGAUAUAUGCGAGGGCCACGAAGCGGCCCUUCAUAGAAGGGACAUGAGGAUCACCCAUGUAGAUC	461 nM	310 nM		
GGAUUACAUGAGGAUCACCCAUGUGAGGAUAUCGAUGUCCUGUGUGGAGUGCGGGACUCGAGAAGGCACUUGGA	43.8 nM	219 nM		
UAAAAACAUGAGGAUCACCCAUGUGAAAAUAUGGGAGGAUAUACAAAGACGAGAGUCAAAGUAGAAGGCCUAAAAU			73.5 nM	24.5 nM
GGUACUCAAAGAGUACCAAAACGAACAUGAGGAUCACCCAUGUAGGAUAUGCUACUCAAAGAGUAGCAGAAGGACAUGUGCCUA		122 nM		
CGGGUCUGAGGAUAUCCAUCUUCAUACAUGAGGAUCACCCAUGUUUACCUUUGGGUUUUUGGAGAAGGCAGUUUUC	43.5 nM	74.6 nM		
GUUACAUGAGGAUCACCCAUGUAUGUGUGGGAGUAAGUGUCUUAGGAUAUCUAUUAUUUAAUUUAAGAGAAGGAAGAUUGUUGU			118 nM	133 nM
GCGUAACAUGAGGAUCACCCAUGUACCCGAGAAUUCGGGUCGAGAAGGGUGACCGGUCGUUUGGCACAGGAUAUCGACGUUGUG			19.4 nM	14.5 nM
GCACGGAGUGUAGGAUAUUAGUGCGAUUAGCACUGAGAAGGACAUGAGGAUCACCCAUGUUCCUCAAUAACAUACCUUCCGUGC	13.8 nM	10.6 nM		
AAUAUGAGCUGGAAUAAAACCUGAACAUGAGGAUCACCCAUGUAGGAUAUCAGCACGAUAAGUGCUGAGAAGGACAACCAGCUC	14 nM	14.6 nM		
UUGGACGUCGUAGGAUAUGUAGGAUAUUCCUACAUGAGGAUCACCCAUGUUGACAUGCAAGAAGGACAGAAGGACGAUGUCCAU			240 nM	6.54 nM
GUCAGCUCGUGAGGAUAUACAUGUGCUGGAUACAGCACUAAUAGAAUCACAUGAGGAUCACCCAUGUAGAAGGCACGAGCUGAU	17.6 nM	39.4 nM		
UCUGCCGCCGUGAGGAUAUGCCCAAAGAAAAGCGGGCAGAAGGCACAUGAGGAUCACCCAUGUCCCGCGGUUUU	18 nM	38.4 nM		
UGGUACUAGGGAGGAUAUGGGAAGAUACAUGAGGAUCACCCAUGUUUCAGAAUGCCGAGAGGCAACUAGAAGGCCCUAGUACCU			59.7 nM	6.38 nM
GUAGAGUAAGGAUAUCGAGAAUAGGAUAGAAUGGAUAGAAUCGAGAAGGUACAUGAGGAUCACCCAUGUAAUGU	20.3 nM	18.6 nM		
UUUUCGUGAGGAUAUCAGUAGUAAAUAAAUAAAAUUACUACUGAGAAGGCACAUGAGGAUCACCCAUGUUCCUU	12.7 nM	22.9 nM		
